The values that follow come from publication PMC5598146 (Toxicology Reports, 2015).

Series [1] in a line: Relative oral bioavailability of sodium, phosphate and hemisulfate salts in rats. The class given is in vivo, Sprague-Dawley rats. Conditions: single oral 30 mg/kg, male rats. Put shortly: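 Male Sprague-Dawley rats, 4/group, received a single 30 mg/kg oral gavage dose in 1% methylcellulose of either parent acid or its sodium, phosphate or sulfate salt. Jugular-catheter blood was drawn at about 15 and 30 min and at 1, 2, 4, 8 and 24 h. Plasma parent was measured by LC/MS/MS with an internal standard. Relative AUClast and Cmax were corrected for molecular-weight differences.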

Series [2] has as its system S. typhimurium strains TA98 and TA100. Description: Abbreviated Ames. The class given is cell-based. Put shortly:
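Salmonella TA98 and TA100 plate-incorporation assay per OECD 471, run with and without rat liver S9. Test compound and its decarboxylated impurity were tested at concentrations up to and including 5000 µg/plate, with vehicle and positive controls. Revertant colony counts were compared with vehicle control, and bacterial toxicity was recorded.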

As a reminder, the Cmax is the highest concentration seen after dosing. Take `Cc1nc2cccc(OCC(C)(C)C(=O)NC(C)C)c2c(N)c1C(=O)O.Cc1nc2cccc(OCC(C)(C)C(=O)NC(C)C)c2c(N)c1C(=O)O.O=S(=O)(O)O` [S1638]: the Cmax/Equiv. dose in series [1] is reported as 1.377 ng/mL/mg/kg. The Cmax in series [1] (S9632 measured in plasma) turned out to be 34.80 ± 7.55 ng/mL. Moreover, the “%Cmax Relative to S9632” value in series [1] (corrected for molecular weight, 30 mg/kg) was found to be 106.7%.

With `Cc1cc(N)c2c(OCC(C)(C)C(=O)NC(C)C)cccc2n1` [S9379, 4-amino-5-(3-(isopropylamino)-2,2-dimethyl-3-oxopropoxy)-2-methylquinoline], the “Concentration with cytotoxicity (reduction in the background lawn)” value in series [2] (TA98 and TA100 without metabolic activation) amounted to 5000 μg/plate. Moreover, the “Mutagenicity, result” value in series [2] (plate incorporation, up to 5000 μg/plate, ±S9) was “not mutagenic”.
